High-throughput results (PubChem BioAssay)
M1 ag: activates the M1 muscarinic receptor; B-score at 10 µM; CHO-M1 cells, Fluo-4 calcium fluorescence, agonist mode; active compounds read high; 64,000 compounds, 3% hits;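 active = fluorescence rise, raw or as B-score row- and column-corrected plate score, outside the 99.7% band of its plate's samples, either direction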
S1P3 ag: agonists of human S1P3 receptor | Q99500 | S1P3 NFAT-BLA reporter cells, agonism, FRET ratio; relative to 1 µM S1P, basal subtracted | activation, % at 4.5 µM | 60,000 compounds, 0.1% hits | AID 373;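 active = activation above the screen-wide mean plus 3 SD, cut at about 4.5% in these data, passing the limit was not always enough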
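Assay system: CHO cells stably expressing human S1P3, Gα16 and NFAT-β-lactamase reporter. Timing: overnight plating, 4 h compound 37 °C, 2 h substrate RT. Signal: β-lactamase FRET emission ratio 460/535 nm. Measure: percent activation versus median 1 µM S1P response, basal-subtracted, per plate. Repeats: primary screen single test, confirmation screen in triplicate.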
D1 mod: allosterically modulates the human D1 dopamine receptor. P21728. HEK293 D1, CRE-luciferase, dopamine EC30 potentiation; actives deviate in either direction. B-score at 10 µM. 58,000 compounds, 5.9% hits. AID 641;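 active = luminescence count or its row- and column-corrected plate score outside the 99.7% band of the plate's sample wells, on either side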
Target sequence (P21728 whole entry, looked up): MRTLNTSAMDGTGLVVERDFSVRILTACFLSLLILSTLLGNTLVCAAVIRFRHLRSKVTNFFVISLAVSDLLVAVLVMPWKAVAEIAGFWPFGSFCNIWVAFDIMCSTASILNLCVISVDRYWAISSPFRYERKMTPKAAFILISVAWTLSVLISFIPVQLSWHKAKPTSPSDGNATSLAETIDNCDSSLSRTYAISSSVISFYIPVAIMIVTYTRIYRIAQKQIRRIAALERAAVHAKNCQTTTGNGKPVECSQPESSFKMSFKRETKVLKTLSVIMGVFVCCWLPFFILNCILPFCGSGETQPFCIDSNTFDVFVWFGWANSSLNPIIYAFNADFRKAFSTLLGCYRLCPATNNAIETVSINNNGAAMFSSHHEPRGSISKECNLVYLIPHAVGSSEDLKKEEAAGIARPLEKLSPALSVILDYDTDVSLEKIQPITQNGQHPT
M1 antag: antagonists of rat M1 muscarinic receptor; B-score at 10 µM; P08482; CHO-M1 cells, Fluo-4 calcium, ACh EC80 antagonist mode; active compounds read low; 64,000 compounds, 3.4% hits;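 active = calcium fluorescence response, raw or row-and-column corrected B-score, differing from the plate sample mean either way at a set confidence level, mostly lower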
S1P1 ag pot: activates or potentiates agonism at human S1P1 receptor; P21453; S1P1 CRE-bla cells, forskolin, beta-lactamase FRET, potentiator mode; S1P1 agonist co-added at EC20, 2 nM; 100% = saturating reference agonist, 0% = basal; activation, % at 9.5 µM; 56,000 compounds, 0.57% hits; AID 449;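 active = activation above a cutoff set at the mean activation of all tested compounds plus 3 SD, cut at about 54% in these data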;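 note: forskolin at 4 µM as EC80 and the EC20 agonist is SEW2871; 100% = SEW2871 at its EC100 plus forskolin at EC80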
D1 mod confirm: D1 receptor (human) allosteric modulation, confirmed. shares compounds with D1 mod. 2,200 compounds, 88% hits. AID 642. luminescence at 10 µM. HEK293 D1 CRE-luciferase, dopamine EC30 potentiation; active compounds read high;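 active = luminescence in either of two replicates above the same-plate mean plus 3 SD of the low-dose dopamine control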
D1 no dopamine: activates D1 CRE-luciferase signal without dopamine present; shares compounds with D1 mod; HEK293 D1 CRE-luciferase, luminescence, no dopamine; active compounds read high; luminescence at 10 µM; 1,900 compounds, 0.8% hits; AID 646; in the data active = luminescence above about 3900
Isoprot counter: counter-screen for D1 modulators: isoproterenol response in HEK293 cells; shares compounds with D1 mod; HEK293 D1 CRE-luciferase, isoproterenol EC30 counter-screen; active compounds read high; luminescence at 10 µM; 2,200 compounds, 63% hits; AID 647;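 active = luminescence in either replicate above plate mean of wells with a partly effective reference agonist dose plus 3 SD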;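 note: isoproterenol raises cAMP through native beta-adrenoceptor Gs so signal bypasses D1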
An asterisk follows results filed as active; / = no result shown. An excerpt weighted towards active compounds, which were near 11% of everything screened.

SMILES	M1 ag	S1P3 ag	D1 mod	M1 antag	S1P1 ag pot	D1 mod confirm	D1 no dopamine	Isoprot counter
COc1ccc(N2CCN(S(=O)(=O)c3cccs3)CC2)cc1	-0.44	-0.3	5.02*	0.634	/	9608*	1628	2904
CC(C)CCSc1nc(N)c(C#N)cc1C#N	-0.398	-0.2	7.71*	-1.69	/	14056*	1652	4940*
Cn1c(=O)c2c(-c3ccc(C(C)(C)C)cc3)n(N3CCOCC3)cc2n(C)c1=O	-1.2	0.8	3.8*	-0.211	-23.3	9948*	1848	2940
CCCC(=O)Nc1cc2c(cc1C(=O)c1ccccc1)OCCO2	0.195	5.8	6.3*	-0.0939	-9.9	13204*	1668	3708*
C/C(Cl)=C/Cn1c(SCc2ccc(Cl)cc2)nc2c1c(=O)[nH]c(=O)n2C	-0.472	0.5	8.76*	-0.446	-19.6	10156*	1472	3628*
Cc1cnn(-c2nc(-c3cccs3)cc(C(F)(F)F)n2)c1	/	-1.2	15.1*	/	-9.6	14404*	/	3208*
O=C(NCCOc1ccccc1)c1ncn[nH]1	0.552	-0.8	0.259	-0.297	/	/	/	/
COc1cccc(Cn2c(-c3cccs3)noc2=O)c1	-0.457	0.8	3.89*	-0.056	4.8	8904*	/	2916*
COc1ccc(-c2nn3c(-c4ccncc4)nnc3s2)cc1OC	0.796	-0.7	1.03	0.485	22.1	/	/	/
CCn1c(=O)c(C(=O)NCc2cccnc2)c(O)c2ccccc21	-0.961	/	4.82*	0.569	/	13308*	1676	2712
COc1ccc(-c2nc(CS(=O)CC(=O)NC3CCCc4ccccc43)c(C)o2)cc1OC (centres undefined)	0.913	1.0	4.44*	0.227	-26.0	9276*	/	3192*
c1ccc(Cc2nn3c(Cn4nnc5ccccc54)nnc3s2)cc1	-0.0373	-0.5	2.28	0.581	10.5	/	/	/
CC(=O)C1=C(O)C(=O)N(Cc2ccco2)C1c1ccccc1 (centres undefined)	-0.00916	-1.1	-0.542	1.06	16.3	/	/	/
C=CCSc1nc2c(c(=O)[nH]c(=O)n2C)n1C/C=C(/C)Cl	-0.598	-0.6	19.2*	-0.565	-17.8	20956*	/	5232*
CSc1nc(C)cc(SCCO)n1	-0.411	-0.9	1.52	0.404	/	/	/	/
Cc1ccc(C)c2[nH]c(=O)c(CCNC(=O)C(C)(C)C)cc12	-0.202	-0.1	0.00865	1.14	-4.9	/	/	/
O=C1c2ccccc2C(=O)N1CCN1CCc2ccccc21	0.00247	0.5	-0.0468	-0.133	21.5	/	/	/
O=C(Cn1c(=O)n(Cc2ccc3c(c2)OCO3)c(=O)c2ccccc21)N1CCCc2ccccc21	0.971	-1.1	6.02*	0.969	13.4	10984*	1796	3144*
O=C(N1CCOCC1)N1CCN(Cc2ccccc2)CC1	0.405	0.4	-1.15	-0.744	1.3	/	/	/
Nc1nc2n(n1)C(c1ccco1)CC(c1ccccc1)N2 (centres undefined)	-0.99	-0.4	13.5*	-1.64	-17.1	20620*	1600	4180*
CCc1nc2ccccc2c(C(=O)OCC(=O)NCc2ccco2)c1C	0.161	-1.0	4.36*	-0.213	-11.2	8196*	1524	2844
O=C1C(=O)N(CCCN2CCOCC2)C(c2ccccn2)/C1=C(\O)c1ccc2c(c1)OCCO2 (centres undefined)	0.361	0.4	-0.365	0.617	-12.3	/	/	/
Cn1c(=O)c2c(nc(SCC(=O)NC3CCCCC3)n2C)n(C)c1=O	-0.596	-1.1	0.133	-0.352	-3.2	/	/	/
CCC(C)n1c(-c2cccs2)nc2nc3ccccc3nc21 (centres undefined)	0.0389	-0.2	9.98*	0.00117	-31.6	15740*	1736	3648*
OC(CN1CCOCC1)CN1CCOCC1	-0.533	-1.3	2.63*	-0.229	2.8	6000	1732	2564
SMILES	M1 ag	S1P3 ag	D1 mod	M1 antag	S1P1 ag pot	D1 mod confirm	D1 no dopamine	Isoprot counter
C=CCOc1ccc(/C(CC)=N/O)c(OC)c1	-0.0272	-0.1	3.41*	0.333	-26.1	8264*	1700	3852
CC(=O)C1C(c2ccc(OC(F)F)cc2)NC(=O)NC1(O)C(F)(F)F (centres undefined)	-0.0683	-1.6	-0.43	0.314	4.3	/	/	/
CCOc1ccc2cc(C#N)c(SCC(=O)N3CCC(C)CC3)nc2c1	0.42	1.1	7.23*	0.000838	-0.8	6372*	1652	3440*
O=c1[nH]c2ccccc2n1CCCN1CCN(C(c2ccccc2)c2ccccc2)CC1	0.272	-0.3	-5.18	-10.3	-6.8	/	/	/
c1ccn(-c2ncnc3sc4c(c23)CCCC4)c1	0.759	-1.2	7.57*	0.272	-13.0	13568*	/	3372*
CCN(CC)C(=O)c1cn(CC)c(=O)c2cc(OC)c(OC)cc12	-0.732	/	0.308	0.00368	/	/	/	/
O=C(Nc1ccc2c(c1)OCCO2)C1CCC1	-0.225	-1.1	0.00598	0.251	-20.7	/	/	/
CCNC(=O)c1c(O)c2ccccc2[nH]c1=O	-0.0491	-0.2	11*	-0.465	-19.1	15428*	/	2876*
CCOC(=O)CN(C(=O)CSc1nnc(-c2ccc(OC)c(OC)c2)o1)c1ccc(F)cc1	-0.841	-0.9	3.06*	-0.0862	-11.9	8044*	1456	2672
COc1cc2c(cc1OC)C(C)N(C(=O)C1COc3ccccc3O1)CC2 (centres undefined)	1.33	-1.0	7.3*	-0.762	10.5	19292*	1592	5644*
COc1ccc(C(=O)NCc2cn3c(C)csc3n2)cc1OC	0.349	9.2	8.31*	-0.166	-14.9	15440*	1644	4060*
CCc1nc2ccccc2c(=O)n1CCCCn1c(CC)nc2ccccc2c1=O	-0.231	-0.5	0.333	0.983	-2.1	/	/	/
COc1ccc(C2NC3=C(CCCC3)C(C#N)(C#N)C2(C#N)C#N)cc1 (centres undefined)	0.189	-0.5	0.137	-0.229	-14.8	/	/	/
Cc1cc(C(=O)COC(=O)c2n[nH]c3ccccc23)c(C)n1C	-0.944	-0.3	/	-0.107	32.3	/	/	/
CC(=O)Nc1ccc(S(=O)(=O)N2CCC(NC(=O)c3ccco3)CC2)cc1	0.298	-0.5	0.0957	0.0159	10.7	/	/	/
CCOc1cc(-c2nc(-c3cc(OC)c(OC)c(OC)c3)no2)cc(OCC)c1OCC	-0.515	-1.7	0.311	-0.59	/	/	/	/
C=CCNc1sc(C(=O)C2CC2)c(N)c1C#N	0.314	-4.3	18.8*	0.477	-34.3	26736*	1716	4380*
CCOC(=O)C(C)Sc1nc2c(c(=O)[nH]c(=O)n2C)n1C/C=C(/C)Cl (centres undefined)	-0.179	-0.6	9.27*	0.125	-2.9	12104*	1572	4240*
Cc1cc2cc(CN(CCN3CCOCC3)C(=O)Nc3ccccc3F)c(=O)[nH]c2cc1C	1.24	0.3	2.73*	0.592	-48.0	5960*	1568	2660
